Results as given in ChEMBL document CHEMBL1817635, “Ellipticines and 9-acridinylamines as inhibitors of D-alanine:D-alanine ligase” (Bioorg Med Chem, 2011).
Values after ≈ are worked out from the molar mass of the structure shown.

Tests used:
Escherichia coli [1] = experiment: Antimicrobial activity against AcrAB-deficient Escherichia coli SM1411 after 18 hrs by broth microdilution method; assay type: functional; settings: SM1411, 18 h
Staphylococcus aureus [2] = experiment: Antimicrobial activity against Staphylococcus aureus SH1000 after 18 hrs by broth microdilution method; assay type: functional; settings: SH1000, 18 h
Escherichia coli [3] = experiment: Antimicrobial activity against Escherichia coli 1411 after 18 hrs by broth microdilution method; assay type: functional; settings: Escherichia coli, 1411, 18 h
Escherichia coli [4] = experiment: Inhibition of Escherichia coli DdlB assessed as residual activity of the enzyme assessed as orthophosphate formation at 250 uM after 20 mins by malachite green reagent method
Outline: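 Purified His-tagged E. coli DdlB, diluted in 50 mM Hepes pH 7.2 with 1 mM DTT. Reaction at 37 °C in 50 mM Hepes pH 8.0, 3.25 mM MgCl2, 6.5 mM (NH4)2SO4, D-Ala, ATP and 5% DMSO. Incubated 20 min, then malachite green reagent added and A650 read after 5 min. Duplicates, with parallel testing in 0.005% Triton X-114.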

[5] = Inhibition of Escherichia coli DdlB assessed as residual activity of the enzyme assessed as orthophosphate formation after 20 mins by malachite green reagent method
Staphylococcus aureus [6] = experiment: Effect on membrane integrity in Staphylococcus aureus SH1000 at four times MIC after 10 mins by BacLight assay; assay type: functional
Staphylococcus aureus [7] = experiment: Antimicrobial activity against Staphylococcus aureus 8325-4 after 18 hrs by broth microdilution method; assay type: functional; settings: 8325-4, 18 h
Outline: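 Broth microdilution MIC following British Society for Antimicrobial Chemotherapy guidelines, run against S. aureus […] 8325-4.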

COc1cc(Nc2c3ccc(Cl)cc3nc3ccc(OC)cc23)c2ncccc2c1
MIC (Escherichia coli [1]): > 256 µg/mL
MIC (Staphylococcus aureus [2]): > 256 µg/mL
MIC (Escherichia coli [3]): > 256 µg/mL
Activity (Escherichia coli [4]): 25%
IC50 [5]: 32 µM

Cc1c2cnccc2c(C)c2c1c1ccc(F)cc1n2C
MIC (Escherichia coli [1]): > 256 µg/mL
MIC (Staphylococcus aureus [2]): > 256 µg/mL
MIC (Escherichia coli [3]): > 256 µg/mL
IC50 [5]: 90 µM

CCN(CC)Cc1cc2[nH]c3c4ccc(Cl)cc4ncc3c2cc1OC
MIC (Escherichia coli [1]): 32 µg/mL (≈ 87 µM)
MIC (Staphylococcus aureus [2]): 256 µg/mL (≈ 696 µM)
MIC (Escherichia coli [3]): 256 µg/mL (≈ 696 µM)
IC50 [5]: 623 µM

COc1cc2c(cc1CN(C)C)[nH]c1c3ccc(Cl)cc3ncc21
MIC (Escherichia coli [1]): 32 µg/mL (≈ 94.2 µM)
MIC (Staphylococcus aureus [2]): 256 µg/mL (≈ 753 µM)
MIC (Escherichia coli [3]): 128 µg/mL (≈ 377 µM)

Cc1c2ccncc2c(C)c2c1[nH]c1ccc(Br)cc12
MIC (Escherichia coli [1]): 16 µg/mL (≈ 49.2 µM)
MIC (Staphylococcus aureus [2]): 16 µg/mL (≈ 49.2 µM)
Activity (Staphylococcus aureus [6]): 49.6%
MIC (Escherichia coli [3]): > 256 µg/mL
IC50 [5]: 86 µM

Cc1c2cc[n+](C)cc2c(C)c2c1[nH]c1cc(F)ccc12.[I-]
MIC (Escherichia coli [1]): 4 µg/mL
MIC (Staphylococcus aureus [2]): > 256 µg/mL
MIC (Escherichia coli [3]): > 256 µg/mL
IC50 [5]: 64 µM

COc1ccc2nc3cc(Cl)ccc3c(Nc3ccc(O)c(CN4CCN(C)CC4)c3)c2c1
MIC (Escherichia coli [1]): 64 µg/mL (≈ 138 µM)
Activity (Staphylococcus aureus [6]): 48.7%
MIC (Escherichia coli [3]): > 256 µg/mL
MIC (Staphylococcus aureus [7]): 32 µg/mL (≈ 69.1 µM)
IC50 [5]: 162 µM

COc1ccc2nc3cc(Cl)ccc3c(NCCNc3c4ccc(Cl)cc4nc4ccc(OC)cc34)c2c1
Activity (Escherichia coli [4]): 27%

CCN(CC)Cc1cc(Nc2c3ccc(Cl)cc3nc3ccc(OC)cc23)ccc1O
MIC (Escherichia coli [1]): 128 µg/mL (≈ 294 µM)
MIC (Staphylococcus aureus [2]): 128 µg/mL (≈ 294 µM)
MIC (Escherichia coli [3]): 256 µg/mL (≈ 587 µM)
Activity (Escherichia coli [4]): 46%
IC50 [5]: 320 µM

CCc1cccc2c1[nH]c1c(C)c3ccncc3c(C)c12
MIC (Escherichia coli [1]): > 256 µg/mL
MIC (Staphylococcus aureus [2]): 8 µg/mL (≈ 29.2 µM)
Activity (Staphylococcus aureus [6]): 34.2%
MIC (Escherichia coli [3]): > 256 µg/mL
IC50 [5]: 125 µM

COc1ccc2c(c1)c1c(C)c3cnccc3c(C)c1n2C
IC50 [5]: 184 µM

Cc1c2ccncc2c(C)c2c1[nH]c1cc(F)ccc12
MIC (Escherichia coli [1]): 8 µg/mL (≈ 30.3 µM)
MIC (Staphylococcus aureus [2]): 4 µg/mL (≈ 15.1 µM)
Activity (Staphylococcus aureus [6]): 42.8%
MIC (Escherichia coli [3]): > 256 µg/mL
IC50 [5]: 103 µM

CCN(CC)Cc1cc2[nH]c3c4ccc(Cl)cc4ncc3c2cc1OC.Cl.Cl.Cl
MIC (Escherichia coli [1]): > 256 µg/mL
MIC (Staphylococcus aureus [2]): > 256 µg/mL
MIC (Escherichia coli [3]): > 256 µg/mL
IC50 [5]: 330 µM

Cc1c2cnccc2c(C)c2c1c1cc(Br)ccc1n2C
IC50 [5]: 297 µM

COc1ccc2c(c1)c1c(C)c3cnccc3c(C)c1n2CCCN
MIC (Escherichia coli [1]): 8 µg/mL (≈ 24 µM)
MIC (Escherichia coli [3]): 32 µg/mL (≈ 96 µM)
MIC (Staphylococcus aureus [7]): 32 µg/mL (≈ 96 µM)
IC50 [5]: 70 µM

Cc1c2cc[n+](C)cc2c(C)c2c1[nH]c1ccc(Br)cc12.[I-]
MIC (Escherichia coli [1]): 4 µg/mL
MIC (Staphylococcus aureus [2]): 8 µg/mL
Activity (Staphylococcus aureus [6]): 29.8%
MIC (Escherichia coli [3]): 16 µg/mL
IC50 [5]: 23 µM

COc1ccc2nc3cc(Cl)ccc3c(Nc3ccc(O)c(CN4CCCC4)c3)c2c1
MIC (Escherichia coli [1]): 256 µg/mL (≈ 590 µM)
MIC (Staphylococcus aureus [2]): 64 µg/mL (≈ 147 µM)
MIC (Escherichia coli [3]): 256 µg/mL (≈ 590 µM)
Activity (Escherichia coli [4]): 20%
IC50 [5]: 102 µM

COc1cc(NCCCNc2c3ccc(Cl)cc3nc3ccc(OC)cc23)c2ncccc2c1
MIC (Escherichia coli [1]): > 256 µg/mL
MIC (Staphylococcus aureus [2]): 256 µg/mL (≈ 541 µM)
MIC (Escherichia coli [3]): > 256 µg/mL
Activity (Escherichia coli [4]): 13%
IC50 [5]: 90 µM

COc1ccc2nc3cc(Cl)ccc3c(Nc3ccc(C(O)CCN(C)C)cc3)c2c1 (configuration not stated)
MIC (Escherichia coli [1]): 128 µg/mL (≈ 294 µM)
MIC (Staphylococcus aureus [2]): 256 µg/mL (≈ 587 µM)
MIC (Escherichia coli [3]): > 256 µg/mL
Activity (Escherichia coli [4]): 38%
IC50 [5]: 135 µM

CCCCCCCCN(CCCCCCCC)Cc1cc(Nc2c3ccc(Cl)cc3nc3ccc(OC)cc23)ccc1O
Activity (Escherichia coli [4]): 86%

Cc1c2cc[n+](C)cc2c(C)c2c1[nH]c1ccccc12.[I-]
MIC (Escherichia coli [1]): 4 µg/mL
MIC (Staphylococcus aureus [2]): 16 µg/mL
Activity (Staphylococcus aureus [6]): 37.3%
MIC (Escherichia coli [3]): 64 µg/mL
IC50 [5]: 46 µM

CC(=O)[O-].COc1ccc2[nH]c3c(C)c4cc[n+](C)cc4c(C)c3c2c1
MIC (Escherichia coli [1]): 4 µg/mL
MIC (Staphylococcus aureus [2]): 64 µg/mL
MIC (Escherichia coli [3]): 256 µg/mL
IC50 [5]: 89 µM

Cc1c2c[n+](C)ccc2c(C)c2c1c1cc(Br)ccc1n2C.[I-]
MIC (Escherichia coli [1]): 1 µg/mL
MIC (Staphylococcus aureus [2]): 2 µg/mL
Activity (Staphylococcus aureus [6]): 42.4%
MIC (Escherichia coli [3]): 32 µg/mL
IC50 [5]: 36 µM

COc1ccc2nc3cc(Cl)ccc3c(Nc3ccc(O)c(CN(CCCl)CCCl)c3)c2c1
Activity (Escherichia coli [4]): 22%

Cc1c2ccncc2c(C)c2c1[nH]c1ccc(O)cc12
MIC (Escherichia coli [1]): 8 µg/mL (≈ 30.5 µM)
MIC (Staphylococcus aureus [2]): 8 µg/mL (≈ 30.5 µM)
Activity (Staphylococcus aureus [6]): 71.9%
MIC (Escherichia coli [3]): 16 µg/mL (≈ 61 µM)
IC50 [5]: 192 µM

COc1ccc2[nH]c3c(C)c4cc[n+](C)cc4c(C)c3c2c1.[I-]
MIC (Escherichia coli [1]): 8 µg/mL
MIC (Staphylococcus aureus [2]): 32 µg/mL
Activity (Staphylococcus aureus [6]): 16%
MIC (Escherichia coli [3]): 256 µg/mL
IC50 [5]: 65 µM

COc1ccc2[nH]c3c(C)c4ccncc4c(C)c3c2c1
MIC (Escherichia coli [1]): > 256 µg/mL
MIC (Staphylococcus aureus [2]): > 256 µg/mL
MIC (Escherichia coli [3]): > 256 µg/mL
IC50 [5]: 60 µM

C=CCc1cc(Nc2c3ccc(Cl)cc3nc3ccc(OC)cc23)cc(CN(CC)CC)c1O
MIC (Escherichia coli [1]): > 256 µg/mL
MIC (Staphylococcus aureus [2]): 32 µg/mL (≈ 67.2 µM)
Activity (Staphylococcus aureus [6]): 47.7%
MIC (Escherichia coli [3]): > 256 µg/mL
Activity (Escherichia coli [4]): 27%
IC50 [5]: 161 µM

CCN(CC)Cc1cc(Nc2c3ccc(Cl)cc3nc3c(OC)ccc(Cl)c23)ccc1O
MIC (Escherichia coli [1]): > 256 µg/mL
MIC (Staphylococcus aureus [2]): > 256 µg/mL
MIC (Escherichia coli [3]): > 256 µg/mL
Activity (Escherichia coli [4]): 40%
IC50 [5]: 119 µM
